Publication PMC3873380 (Molecular pharmaceutics, 2013)

Tested on: SK-OV-3 cells
Test: Confocal microscopy on live cells
Type: cell-based, human
Conditions: F′-PEpYLGLD 5 μM alone, opti-MEM, 2 h, 37 °C
In short: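 SK-OV-3 seeded at 1 × 10^5 cells/well on coverslips overnight in EMEM, then rinsed with opti-MEM. Exposed to treatments in opti-MEM for 2 h at 37 °C, washed three times with PBS and mounted. Imaged by laser scanning confocal, 20× objective, sequential frame mode. Channels: FITC (ex 488, em 500–550 nm), DAPI (ex 405, em 425–475 nm), DIC.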

- intracellular fluorescence of F′-PEpYLGLD alone (confocal): No green fluorescence was observed
Substance: F′-PEpYLGLD
